This passage reports EC50 results from PubChem BioAssay AID1737 (Vanderbilt High Throughput Screening Facility, 2009).

The target of this assay is Solute carrier family 12 member 5 (Homo sapiens) (UniProt Q9H2X9). Description: KCC2 cotransporter modulators, thallium uptake, dose response, cell-based, HEK293-KCC2, thallium flux, FluoZin2, sodium-free, assay 3 (AID 1737). The note with it: HEK293-KCC2, thallium flux FluoZin2 fluorescence, Na-free. In a few lines:
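Assay system: KCC2-expressing HEK cells. Medium: Sodium-free N-methylglucamine chloride assay buffer. Also added: thallium sulfate stimulus. Compound: 11 doses, 3-fold steps, 30 µM top. Signal: FluoZin2 fluorescence, 480/540 nm. Measure: EC50 from normalized thallium-flux slope. Control set: bumetanide as positive control. Replicates: triplicate wells per dose, each replicate fitted separately.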

The structures appear in SMILES notation. Inconclusive results are not listed. Calls of active or inactive are those of the source.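 The calls were made as follows: active = converged dose curve in at least two of three replicates, even with few points beside the midpoint; inactive = the rest, inconclusive results apart.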

Solute carrier family 12 member 5 (Homo sapiens), sequence (Q9H2X9 whole entry, looked up): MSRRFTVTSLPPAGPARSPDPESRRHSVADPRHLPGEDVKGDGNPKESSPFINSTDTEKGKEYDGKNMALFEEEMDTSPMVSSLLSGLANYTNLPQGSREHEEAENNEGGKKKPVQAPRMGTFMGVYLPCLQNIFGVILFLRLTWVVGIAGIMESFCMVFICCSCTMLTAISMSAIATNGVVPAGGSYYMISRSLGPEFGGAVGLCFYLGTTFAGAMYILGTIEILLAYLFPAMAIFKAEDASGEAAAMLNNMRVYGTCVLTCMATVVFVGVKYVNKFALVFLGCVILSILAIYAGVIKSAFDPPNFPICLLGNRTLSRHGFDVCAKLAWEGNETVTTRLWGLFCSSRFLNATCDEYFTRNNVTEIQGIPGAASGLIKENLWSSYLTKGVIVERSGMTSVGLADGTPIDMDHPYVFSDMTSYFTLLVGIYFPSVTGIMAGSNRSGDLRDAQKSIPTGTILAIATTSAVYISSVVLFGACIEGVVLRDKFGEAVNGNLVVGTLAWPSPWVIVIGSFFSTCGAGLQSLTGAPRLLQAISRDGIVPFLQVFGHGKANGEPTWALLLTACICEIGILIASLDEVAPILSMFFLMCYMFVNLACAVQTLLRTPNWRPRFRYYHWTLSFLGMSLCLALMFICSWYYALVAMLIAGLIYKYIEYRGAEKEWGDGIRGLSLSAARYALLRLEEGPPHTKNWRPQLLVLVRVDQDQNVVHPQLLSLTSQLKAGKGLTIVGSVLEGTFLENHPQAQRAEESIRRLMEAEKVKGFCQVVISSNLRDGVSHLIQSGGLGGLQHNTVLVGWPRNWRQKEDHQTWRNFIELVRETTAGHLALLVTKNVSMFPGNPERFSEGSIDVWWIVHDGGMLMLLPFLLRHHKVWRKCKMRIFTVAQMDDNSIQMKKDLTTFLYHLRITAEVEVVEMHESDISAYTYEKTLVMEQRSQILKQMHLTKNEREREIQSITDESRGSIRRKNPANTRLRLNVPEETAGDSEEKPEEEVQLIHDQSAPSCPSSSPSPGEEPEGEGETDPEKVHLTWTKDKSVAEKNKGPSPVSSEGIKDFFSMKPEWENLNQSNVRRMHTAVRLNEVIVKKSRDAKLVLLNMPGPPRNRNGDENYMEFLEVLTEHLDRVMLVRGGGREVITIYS

For the molecule `O=C(NC(=S)Nc1cccc2cccnc12)c1cccs1`, the EC50 entry is “inactive”.

As for `Fc1cccc(F)c1/C=N/NC(=S)Nc1cccnc1`, the EC50 entry is “inactive”.

For the molecule `O=C(NC(=S)Nc1ccc2c(c1)OCO2)c1ccc(Cl)cc1`, the EC50 result is “inactive”.

As for `O=c1c2ccccc2[nH]c(=S)n1CCN1CCC(=C(c2ccc(F)cc2)c2ccc(F)cc2)CC1`, the EC50 entry is “inactive”.

As for `Cc1onc(-c2ccccc2Cl)c1C(=O)NC(=S)Nc1ccc(C(C)C)cc1`, the EC50 result was “inactive”.

For the molecule `O=[N+]([O-])c1ccc(-c2cn(-c3ccccc3F)c(=S)[nH]2)cc1`, the EC50 is 318 nM.

For `Cc1ccc(-c2n[nH]c(=S)n2/N=C/C=C\c2ccccc2[N+](=O)[O-])cc1`, the EC50 entry is “inactive”.

As for `COc1ccc(N2C(=S)N=C(Nc3cccc(C)c3)C23CCCCC3)cc1`, the EC50 was 417 nM.

Regarding `CC(=O)c1cccc(NC(=S)NC(=O)c2ccc(C)cc2)c1`, the EC50 was 288 nM.

Consider `NC(=S)N=Nc1c(O)n(Cc2ccccc2)c2ccccc12`, for which the EC50 entry was “inactive”.

Turning to `CCOc1cccc(C(=O)NC(=S)Nc2cccc(C)c2)c1`, the EC50 result is “inactive”.

As to `O=[N+]([O-])c1ccccc1/C=C/C=N/n1c(-c2ccc(Cl)cc2)n[nH]c1=S`, the EC50 result is “inactive”.

Consider `COc1ccc(-c2nnc(-c3ccc(OCC(C)C)cc3)o2)cc1`, for which the EC50 result was “inactive”.

For `COc1cccc(/C=c2\s/c(=C/C(=O)c3ccc(C)cc3)[nH]c2=O)c1OC`, the EC50 entry is “inactive”.
